ChEMBL document CHEMBL3808362, “Affinity-Guided Design of Caveolin-1 Ligands for Deoligomerization” (J Med Chem, 2016)
pKd: −log10 of the molar value. Values belong to the compound of their own block, whether it stands above or below them. The source made the active and inactive calls. The calls are words filed in the database; no cut-off is given here. Peptide text beside a SMILES is read from it.

What was measured:
[1] = molecular target: T1, Caveolin-1 (Homo sapiens) (UniProt Q03135); experiment: Binding affinity to rhodamine-labeled human CAV (1 to 104 residues) expressed in Escherichia coli BL21-DE3 by SPOT screening assay
T1 sequence (whole entry): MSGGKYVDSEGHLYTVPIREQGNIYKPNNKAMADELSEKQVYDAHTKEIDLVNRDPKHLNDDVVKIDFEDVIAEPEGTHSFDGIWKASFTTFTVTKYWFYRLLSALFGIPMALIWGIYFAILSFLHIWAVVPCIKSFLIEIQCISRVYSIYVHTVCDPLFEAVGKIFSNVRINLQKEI
Procedure, shortened: (§1)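 Peptides synthesized on cellulose SPOT arrays with a double β-Ala linker, screened in duplicate sheets against rhodamine-labeled protein. Sheets were washed and blocked, and SPOT fluorescence was quantified as relative apparent binding. Signal from blank linker-only SPOTs was subtracted on each sheet.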

[2] = molecular target: T1, Caveolin-1 (Homo sapiens); experiment: Inhibition of oligomerization of human soluble full length variant CAV at 10 uM by dynamic light scattering analysis
Procedure, shortened: (§2)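 Soluble full-length CAV variant (CAV(FLV)) forms oligomers spontaneously. These were incubated with peptide, and particle size was measured by dynamic light scattering as average diameter and polydispersity. For line 7, incubation was under reducing conditions to disrupt the peptide's disulfide dimerization.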

[3] = molecular target: T1, Caveolin-1 (Homo sapiens); experiment: Inhibition of oligomerization of human soluble full length variant CAV at 10 uM by dynamic light scattering analysis in presence of TCEP; procedure, shortened: as §2
[4] = molecular target: T1, Caveolin-1 (Homo sapiens); experiment: Inhibition of oligomerization of human soluble full length variant CAV by dynamic light scattering analysis
Procedure, shortened: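 CAV(FLV) oligomers were incubated with varied peptide concentrations. Dose dependence was followed by dynamic light scattering as the diameter of separate oligomeric peaks.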

Albumin = Albumin (Bos taurus, UniProt P02769); experiment: Binding affinity to rhodamine-labeled bovine serum albumin by SPOT screening assay; assay type: ADME; details: cattle, isolated protein; procedure, shortened: as §1
Homo sapiens = species on record: Homo sapiens; experiment: Binding affinity to rhodamine-labeled casein (unknown origin) by SPOT screening assay; procedure, shortened: as §1
Gallus gallus = species on record: Gallus gallus; experiment: Binding affinity to rhodamine-labeled hen egg white lysozyme by SPOT screening assay; procedure, shortened: as §1
Caveolin-1 = molecular target: T2, Caveolin-1 (Homo sapiens, UniProt Q03135); experiment: Binding affinity to human CAV (1 to 104 residues) expressed in Escherichia coli BL21-DE3 by isothermal titration calorimetric analysis
T2 sequence (Q03135 whole entry): T1 sequence (whole entry)

Sequence of Albumin (P02769 whole entry): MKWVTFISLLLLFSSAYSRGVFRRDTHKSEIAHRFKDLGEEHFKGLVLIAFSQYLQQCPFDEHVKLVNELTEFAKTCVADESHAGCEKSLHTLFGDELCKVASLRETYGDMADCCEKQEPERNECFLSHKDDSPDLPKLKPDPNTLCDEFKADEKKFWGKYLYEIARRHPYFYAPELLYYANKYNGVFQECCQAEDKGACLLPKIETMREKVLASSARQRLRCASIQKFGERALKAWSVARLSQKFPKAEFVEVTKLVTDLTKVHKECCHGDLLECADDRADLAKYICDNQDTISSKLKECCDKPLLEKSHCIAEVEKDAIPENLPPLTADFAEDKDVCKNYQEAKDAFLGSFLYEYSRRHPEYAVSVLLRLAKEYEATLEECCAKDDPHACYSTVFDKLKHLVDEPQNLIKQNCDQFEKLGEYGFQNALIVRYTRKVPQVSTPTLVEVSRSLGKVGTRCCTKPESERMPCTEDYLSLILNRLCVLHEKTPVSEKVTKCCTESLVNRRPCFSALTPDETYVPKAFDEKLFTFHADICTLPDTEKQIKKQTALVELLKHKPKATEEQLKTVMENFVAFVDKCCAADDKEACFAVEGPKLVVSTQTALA

Activity [1]: Active
Structure (SMILES): CSCC[C@H](NC(=O)[C@H](CO)NC(=O)CNC(=O)[C@H](Cc1c[nH]c2ccccc12)NC(=O)[C@@H](N)CCCNC(=N)N)C(=O)N[C@@H](CC(C)C)C(=O)N[C@@H](CCCCN)C(=O)N[C@@H](CS)C(=O)N[C@@H](Cc1ccccc1)C(=O)O (H-RWGSMLKCF-OH)

inhibition [2]: Active | inhibition [3]: inactive | inhibition [4]: Dose-dependent effect | Activity [1]: Active | Activity (Albumin): Not Active | Activity (Homo sapiens): inactive | Activity (Gallus gallus): inactive
Structure (SMILES): CSCC[C@H](NC(=O)[C@H](Cc1c[nH]c2ccccc12)NC(=O)[C@H](CO)NC(=O)[C@@H](N)CS)C(=O)N[C@@H](CCCNC(=N)N)C(=O)N[C@@H](CC(C)C)C(=O)N[C@@H](CCCCN)C(=O)O (H-CSWMRLK-OH)

pKd (Caveolin-1): ≥ 6.81
Structure (SMILES): CC[C@H](C)[C@H](NC(=O)[C@H](CC(C)C)NC(=O)[C@H](CO)NC(=O)[C@H](Cc1cnc[nH]1)NC(=O)[C@@H](NC(=O)[C@H](CC(C)C)NC(=O)[C@H](CO)NC(=O)[C@@H](NC(=O)[C@@H](N)Cc1ccc(O)cc1)[C@@H](C)O)[C@@H](C)CC)C(=O)N[C@@H](CCC(=O)O)C(=O)N[C@@H](CCC(=O)O)C(=O)N[C@@H](CO)C(=O)N[C@@H](CCC(N)=O)C(=O)N[C@@H](CC(N)=O)C(=O)N[C@@H](CCC(N)=O)C(=O)N[C@@H](CCC(N)=O)C(=O)N[C@@H](CCC(=O)O)C(=O)N[C@@H](CCCCN)C(=O)N[C@@H](CCC(N)=O)C(=O)N[C@@H](CCC(=O)O)C(=O)N[C@@H](CCCCN)C(=O)N[C@@H](CCC(=O)O)C(=O)N[C@@H](CC(C)C)C(=O)N[C@@H](CCSC)C(=O)N[C@@H](CCC(=O)O)C(=O)N[C@@H](CC(C)C)C(=O)N[C@@H](CCC(=O)O)C(=O)N[C@@H](CCCNC(=N)N)C(=O)N[C@@H](Cc1c[nH]c2ccccc12)C(=O)NCC(=O)N[C@@H](CO)C(=O)N[C@@H](CCSC)C(=O)N[C@@H](CC(C)C)C(=O)N[C@@H](CCCCN)C(=O)N[C@@H](CS)C(=O)N[C@@H](Cc1ccccc1)C(=O)O (H-YTSLIHSLIEESQNQQEKQEKELMELERWGSMLKCF-OH)

Activity [1]: Active
Structure (SMILES): CSCC[C@H](NC(=O)[C@H](CO)NC(=O)CNC(=O)[C@H](Cc1c[nH]c2ccccc12)NC(=O)[C@H](CCCNC(=N)N)NC(=O)[C@H](CCC(=O)O)NC(=O)[C@H](CC(C)C)NC(=O)[C@H](CCC(=O)O)NC(=O)[C@H](CCSC)NC(=O)[C@H](CC(C)C)NC(=O)[C@@H](N)CCC(=O)O)C(=O)N[C@@H](CC(C)C)C(=O)N[C@@H](CCCCN)C(=O)N[C@@H](CS)C(=O)N[C@@H](Cc1ccccc1)C(=O)O (H-ELMELERWGSMLKCF-OH)
